13 compounds from ChEMBL document CHEMBL1124424, “Effects of steroid D-ring modification on suicide inactivation and competitive inhibition of aromatase by analogues of androsta-1,4-diene-3,17-dione” (J Med Chem, 1989) can be followed below.

pKi: −log10 of the molar value.

Broadly, the pKi is the negative decadic logarithm of the Ki, by convention in mol/L. A higher pKi goes with a small Ki.

The target in data set [1] is T1, Aromatase (Homo sapiens, UniProt P11511).
T1 sequence (P11511 whole entry): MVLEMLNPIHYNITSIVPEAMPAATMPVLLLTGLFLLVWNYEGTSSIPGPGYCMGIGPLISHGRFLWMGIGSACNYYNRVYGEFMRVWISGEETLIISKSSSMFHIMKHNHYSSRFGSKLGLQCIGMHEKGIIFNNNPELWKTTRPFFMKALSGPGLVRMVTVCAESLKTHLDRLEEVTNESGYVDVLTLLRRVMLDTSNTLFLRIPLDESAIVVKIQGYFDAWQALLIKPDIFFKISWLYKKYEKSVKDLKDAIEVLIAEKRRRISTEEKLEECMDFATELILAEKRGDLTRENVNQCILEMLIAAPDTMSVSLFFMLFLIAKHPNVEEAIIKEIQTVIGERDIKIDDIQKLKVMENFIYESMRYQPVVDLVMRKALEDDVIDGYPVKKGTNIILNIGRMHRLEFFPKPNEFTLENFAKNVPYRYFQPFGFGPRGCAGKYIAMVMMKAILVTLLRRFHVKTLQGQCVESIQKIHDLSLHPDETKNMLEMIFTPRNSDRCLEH
Briefly: Competitive inhibition of binding to human placental aromatase Cytochrome P450 19A1.

For data set [2], the target named is T1, Aromatase. Kind of data set: Ratio of Ki to Km for human placental cytochrome P450 19A1. In a few lines: (§1)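 Human placental microsomes (stored at -70 °C) in incubation buffer containing 4% by weight propylene glycol. Aromatase assays ran 1–5 min with five androstenedione concentrations (0.05–1.0 μM) and varied inhibitor concentrations. Ki is the average of two determinations at each of two inhibitor concentrations, with average deviation. Androstenedione Km was determined in each experiment, and the Ki/Km ratio was calculated.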

Data set [3] concerns the target T1, Aromatase. Briefly: Inactivation rate (Ki) of human placental Cytochrome P450 19A1. In short, it runs like this: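 Inhibitor at four concentrations, in duplicate, was preincubated for various times with human placental microsomes and NADPH in buffer with 4% propylene glycol. Tritiated androstenedione was then added and residual aromatase activity assayed over 5 min. Loss was corrected against inhibitor-free controls, and first-order slopes gave k_app. Apparent Ki and k_inact came from a reciprocal k_app vs reciprocal concentration plot, with limiting t1/2 = ln2/k_inact.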

Data set [4] deals with T1, Aromatase. Briefly: Competitive inhibition of binding to human placental Cytochrome P450 19A1. In short, it runs like this: as §1
In data set [5] the target is T1, Aromatase. Briefly: Inactivation rate (Ki) for human placental aromatase Cytochrome P450 19A1.
Data set [6] in a line: Limiting t1/2 is the half life of aromatase inactivation in the presence of saturating concentrations of inhibitor. In a few lines:
(§2)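 Human placental microsomes (stored -70 °C; protein 8.9–16.4 mg/mL, specific activity 34–101 pmol min⁻¹ (mg protein)⁻¹) preincubated with NADPH and four inhibitor concentrations for various times, in buffer with 4% propylene glycol. Tritiated androstenedione then added and remaining aromatase activity assayed 5 min. Duplicates averaged. Activity corrected against inhibitor-free controls. Apparent Ki and kinact from double-reciprocal plot of kapp vs inhibitor concentration. Limiting t1/2 = ln2/kinact.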

Data set [7] addresses T1, Aromatase. Kind of data set: Inactivation rate (Ki) for human placental Cytochrome P450 19A1. In short, it runs like this: as §2

In data set [1], `CCC(=O)C1(C)CCC2C(CCC3=CC(=O)C=CC32C)C1` (stereo not drawn) had a negative-log Ki (pKi) of 4.01. Also, the Ratio in data set [2] stood at 1833.
As to `CC(=O)C1(C)CCC2C(CCC3=CC(=O)C=CC32C)C1` (stereo not drawn), the pKi in data set [1] was 4.35. Further, the Ratio in data set [2] is 670.
As for `CC(=O)OCC1(C)CCC2C(CCC3=CC(=O)C=CC32C)C1` (stereo not drawn), the pKi in data set [1] is 4.89. Also, the Ratio in data set [2] is given as 273.
In data set [3], `CC1(C=O)CCC2C(CCC3=CC(=O)C=CC32C)C1` (stereo not drawn) had a pKi of 5.40.
Take `CC1(C(=O)O)CCC2C(CCC3=CC(=O)C=CC32C)C1` (stereo not drawn): in data set [1], the pKi is 3.05. The Ratio in data set [2] was found to be 18651.
Turning to `CC1C2CCC3=CC(=O)C=CC3(C)C2CCC1(C)C(=O)O` (stereo not drawn), the Ratio in data set [2] was found to be 23234. The same compound showed a pKi in data set [4] of 2.92.
In the case of `C[C@]12C=CC(=O)C=C1CC[C@@H]1[C@@H]2CC[C@]2(C)C(=O)OC[C@@H]12`, the pKi was 6.39 in data set [1] and 6.41 in data set [5]. In addition, in data set [6], the “Limiting t1/2” value is 6.2 min.
Turning to `COC(=O)C1(C)CCC2C(CCC3=CC(=O)C=CC32C)C1` (stereo not drawn), the Ratio in data set [2] is listed as 1898. This compound gave a pKi in data set [4] of 3.89.
Compound `CC1(CO)CCC2C(CCC3=CC(=O)C=CC32C)C1` (stereo not drawn) gave a negative logarithm of the Ki (pKi) in data set [3] of 5.07.
With `CC12CCCC1C1CCC3=CC(=O)C=CC3(C)C1CC2` (stereo not drawn), the negative logarithm of the Ki (pKi) in data set [1] was 6.16; in data set [7], 5.96. In data set [2], the Ratio is on record as 8.8. Besides, in data set [6], the “Limiting t1/2” value was 15.2 min.
On to `COC(=O)C1(C)CCC2C(CCC3=CC(=O)C=CC32C)C1C` (stereo not drawn), for which the pKi in data set [1] was 3.99. The Ratio in data set [2] is given as 2600.
Consider `C[C@]12C=CC(=O)C=C1CC[C@@H]1[C@@H]2CC[C@]2(C)C(=O)CC[C@@H]12` [ANDROSTENEDONE], for which the “Limiting t1/2” value in data set [6] is 12.6 min.
With `C[C@]12CCC(=O)C[C@@H]1CC[C@@H]1[C@@H]2CC[C@]2(C)[C@@H](O)CC[C@@H]12` [STANOLONE], in data set [2], the Ratio is on record as 10.6. For the same compound, the pKi was 6.66 in data set [4] and 5.81 in data set [7]. Moreover, the “Limiting t1/2” value in data set [6] is recorded as 12.9 min.
